Converted amounts (≈) assume the structure as drawn.
Tests used:
Format in all cases: functional
[1] = test system: Pseudomonas aeruginosa; assay: Antibacterial activity was determined against gram negative organism, Pseudomonas aeruginosa UI-18; settings: Pseudomonas aeruginosa; read-out: MIC
Procedure, shortened: (§1)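 MIC (µg/mL) by standard microtitration against a panel of 10 Gram-positive and Gram-negative organisms; values averaged from multiple experiments.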

[2] = target: DNA gyrase (Escherichia coli) (UniProt P0AES6+P0AES4); assay: Minimum inhibitory concentration against Escherichia coli DNA-gyrase in supercoiling assay
[3] = test system: Bacteria; assay: MIC ratio measured as the mean MICs of gram-negative bacteria
Procedure, shortened: (§2)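 Geometric mean of the microtitration MICs (µg/mL) over the Gram-negative organisms, and separately over the Gram-positive organisms, of the 10-strain panel; individual MICs averaged from multiple experiments.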

[4] = test system: Streptococcus pyogenes; assay: Antibacterial activity was determined against gram positive organism, Streptococcus pyogenes C203; settings: Streptococcus pyogenes; read-out: MIC; procedure, shortened: as §1
[5] = test system: Enterobacter cloacae; assay: Antibacterial activity was determined against gram negative organism, Enterobacter cloacae MA2646; settings: Enterobacter cloacae; read-out: MIC
[6] = test system: Escherichia coli; assay: The in vivo potency was determined in female charles river CD-1 mice infected with Escherichia coli after peroral administration; settings: Escherichia coli, po; read-out: PD50
Procedure, shortened: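 Acute lethal systemic infection in female CD-1 mice, 16 mice per route; single dose given orally by gavage at the time of challenge; median protective dose (PD50, mg/kg) determined.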

[7] = test system: Streptococcus pneumoniae; assay: Antibacterial activity was determined against gram positive organism, Streptococcus pneumoniae SV-1; settings: Streptococcus pneumoniae; read-out: MIC; procedure, shortened: as §1
[8] = test system: Bacteria; assay: Antibacterial activity was determined against gram negative organism, Providencia rettgeri. M1771; settings: Bacteria; read-out: MIC; procedure, shortened: as §1
[9] = test system: Staphylococcus aureus; assay: Antibacterial activity was determined against gram positive organism, Staphylococcus aureus H228; settings: Staphylococcus aureus; read-out: MIC; procedure, shortened: as §1
[10] = test system: Escherichia coli; assay: Antibacterial activity was determined against gram negative organism, Escherichia coli vogel; settings: Escherichia coli; read-out: MIC; procedure, shortened: as §1
[11] = test system: Klebsiella pneumoniae; assay: Antibacterial activity was determined against gram negative organism, Klebsiella pneumoniae MGH-2; settings: Klebsiella pneumoniae; read-out: MIC; procedure, shortened: as §1
[12] = test system: Staphylococcus aureus; assay: Antibacterial activity was determined against gram positive organism, Staphylococcus aureus UC76; procedure, shortened: as §1
[13] = test system: Enterococcus faecalis; assay: Antibacterial activity was determined against gram positive organism, Streptococcus faecalis MGH-2; settings: Enterococcus faecalis; read-out: MIC; procedure, shortened: as §1
[14] = test system: Escherichia coli; assay: The in vivo potency was determined in female charles river CD-1 mice infected with Escherichia coli after sc administration; settings: Escherichia coli, sc; read-out: PD50
Procedure, shortened: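 Acute lethal systemic infection in female CD-1 mice, 16 mice per route; single subcutaneous dose given at the time of challenge; median protective dose (PD50, mg/kg) determined.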

[15] = test system: Bacteria; assay: MIC ratio measured as the mean MICs of gram-positive bacteria; procedure, shortened: as §2
[16] = Staphylococcus aureus, read-out: MIC

`CC1CN(c2c(F)cc3c(=O)c(C(=O)O)cn(C4CC4)c3c2F)CCN1` (centres undefined) gave an MIC [1] of 0.4 µg/mL (≈ 1.1 µM), an MIC [2] of 1 µg/mL (≈ 2.75 µM) and a Geometric mean MIC over Gram-negative bacteria (µg/mL) [3] of 0.066. For the same molecule, the MIC [4] was 0.4 µg/mL (≈ 1.1 µM), the MIC [5] was 0.05 µg/mL (≈ 0.138 µM) and the ED50 [6] was 0.8 mg/kg. The MIC [7] was 0.4 µg/mL (≈ 1.1 µM), the MIC [8] was 0.1 µg/mL (≈ 0.275 µM) and the MIC [9] was 0.2 µg/mL (≈ 0.55 µM). The MIC [10] was 0.025 µg/mL (≈ 0.0688 µM), the MIC [11] was 0.025 µg/mL (≈ 0.0688 µM) and the MIC [12, 16] was 0.1 µg/mL (≈ 0.275 µM). The MIC [13] was 0.4 µg/mL (≈ 1.1 µM), the ED50 [14] was 0.4 mg/kg and the “Geometric mean MIC over Gram-positive bacteria (µg/mL)” value [15] was 0.26.
Work on `CCNCC1CCN(c2c(F)cc3c(=O)c(C(=O)O)cn4c3c2OCC4C)C1` (centres undefined) yielded an MIC [1] of 0.8 µg/mL (≈ 2.05 µM), an MIC [2] of 0.5 µg/mL (≈ 1.28 µM) and a Geometric mean MIC over Gram-negative bacteria (µg/mL) [3] of 0.4. It also gave an MIC [4] of 0.013 µg/mL (≈ 0.0334 µM), an MIC [5] of 0.2 µg/mL (≈ 0.514 µM) and an ED50 [6] of over 100 mg/kg. The MIC [7] was 0.1 µg/mL (≈ 0.257 µM), the MIC [8] was 0.8 µg/mL (≈ 2.05 µM) and the MIC [9] was 0.2 µg/mL (≈ 0.514 µM). The MIC [10] was 0.2 µg/mL (≈ 0.514 µM), the MIC [11] was 0.4 µg/mL (≈ 1.03 µM) and the MIC [12, 16] was 0.025 µg/mL (≈ 0.0642 µM). The MIC [13] was 0.1 µg/mL (≈ 0.257 µM), the ED50 [14] was 11 mg/kg and the “Geometric mean MIC over Gram-positive bacteria (µg/mL)” value [15] was 0.057.
`O=C(O)c1cn(C2CC2)c2cc(N3CCNCC3)c(F)c(O)c2c1=O` gave an MIC [1] of 0.4 µg/mL (≈ 1.15 µM), an MIC [2] of 1 µg/mL (≈ 2.88 µM) and an MIC [4] of 0.4 µg/mL (≈ 1.15 µM). For the same molecule, the MIC [5] was 0.05 µg/mL (≈ 0.144 µM), the ED50 [6] was 3 mg/kg and the MIC [7] was 0.8 µg/mL (≈ 2.3 µM). It also gave an MIC [8] of 0.1 µg/mL (≈ 0.288 µM), an MIC [9] of 3.1 µg/mL (≈ 8.92 µM) and an MIC [10] of 0.025 µg/mL (≈ 0.072 µM). It also gave an MIC [11] of 0.1 µg/mL (≈ 0.288 µM), an MIC [12, 16] of 0.2 µg/mL (≈ 0.576 µM) and an MIC [13] of 0.8 µg/mL (≈ 2.3 µM). It also gave an ED50 [14] of 0.1 mg/kg.
`CCNCC1CCN(c2c(F)cc3c(=O)c(C(=O)O)cn(C4CC4)c3c2Cl)C1` (centres undefined) showed an MIC [1] of 0.8 µg/mL (≈ 1.96 µM), an MIC [2] of 0.25 µg/mL (≈ 0.613 µM) and a Geometric mean MIC over Gram-negative bacteria (µg/mL) [3] of 0.13. The MIC [4] was 0.006 µg/mL (≈ 0.0147 µM), the MIC [5] was 0.05 µg/mL (≈ 0.123 µM) and the ED50 [6] was 4 mg/kg. The MIC [7] was 0.003 µg/mL (≈ 0.00736 µM), the MIC [8] was 0.2 µg/mL (≈ 0.49 µM) and the MIC [9] was 0.013 µg/mL (≈ 0.0319 µM). It also gave an MIC [10] of 0.05 µg/mL (≈ 0.123 µM), an MIC [11] of 0.1 µg/mL (≈ 0.245 µM) and an MIC [12, 16] of 0.003 µg/mL (≈ 0.00736 µM). The MIC [13] was 0.013 µg/mL (≈ 0.0319 µM), the ED50 [14] was 1 mg/kg and the “Geometric mean MIC over Gram-positive bacteria (µg/mL)” value [15] was 0.006.
Molecule `Nc1c(F)c(N2CCNCC2)cc2c1c(=O)c(C(=O)O)cn2C1CC1` has an MIC [1] of 0.8 µg/mL (≈ 2.31 µM), an MIC [2] of 1 µg/mL (≈ 2.89 µM) and a Geometric mean MIC over Gram-negative bacteria (µg/mL) [3] of 0.038. For the same molecule, the MIC [4] was 0.2 µg/mL (≈ 0.577 µM), the MIC [5] was 0.013 µg/mL (≈ 0.0375 µM) and the ED50 [6] was 4 mg/kg. The MIC [7] was 0.1 µg/mL (≈ 0.289 µM), the MIC [8] was 0.025 µg/mL (≈ 0.0722 µM) and the MIC [9] was 0.1 µg/mL (≈ 0.289 µM). It also gave an MIC [10] of 0.013 µg/mL (≈ 0.0375 µM), an MIC [11] of 0.025 µg/mL (≈ 0.0722 µM) and an MIC [12, 16] of 0.025 µg/mL (≈ 0.0722 µM). For the same molecule, the MIC [13] was 0.1 µg/mL (≈ 0.289 µM), the ED50 [14] was 0.3 mg/kg and the “Geometric mean MIC over Gram-positive bacteria (µg/mL)” value [15] was 0.087.
Work on `CC1COc2c(N3CCC(N)C3)c(F)cc3c(=O)c(C(=O)O)cn1c23` (centres undefined) yielded an MIC [1] of 0.4 µg/mL (≈ 1.15 µM), an MIC [2] of 0.75 µg/mL (≈ 2.16 µM) and a Geometric mean MIC over Gram-negative bacteria (µg/mL) [3] of 0.46. It also gave an MIC [4] of 0.2 µg/mL (≈ 0.576 µM), an MIC [5] of 0.4 µg/mL (≈ 1.15 µM) and an ED50 [6] of 29 mg/kg. The MIC [7] was 0.8 µg/mL (≈ 2.3 µM), the MIC [8] was 0.8 µg/mL (≈ 2.3 µM) and the MIC [9] was 1.6 µg/mL (≈ 4.61 µM). For the same molecule, the MIC [10] was 0.4 µg/mL (≈ 1.15 µM), the MIC [11] was 0.4 µg/mL (≈ 1.15 µM) and the MIC [12] was 0.1 µg/mL (≈ 0.288 µM). The MIC [13] was 1.6 µg/mL (≈ 4.61 µM), the ED50 [14] was 2 mg/kg and the “Geometric mean MIC over Gram-positive bacteria (µg/mL)” value [15] was 0.53.
Molecule `CCNCC1CCN(c2cc3c(cc2F)c(=O)c(C(=O)O)cn3C2CC2)C1` (centres undefined) has an MIC [1] of 1.6 µg/mL (≈ 4.28 µM), an MIC [2] of 1 µg/mL (≈ 2.68 µM) and a Geometric mean MIC over Gram-negative bacteria (µg/mL) [3] of 0.46. It also gave an MIC [4] of 0.05 µg/mL (≈ 0.134 µM), an MIC [5] of 0.4 µg/mL (≈ 1.07 µM) and an ED50 [6] of 35 mg/kg. The MIC [7] was 0.2 µg/mL (≈ 0.536 µM), the MIC [8] was 0.8 µg/mL (≈ 2.14 µM) and the MIC [9] was 0.4 µg/mL (≈ 1.07 µM). It also gave an MIC [10] of 0.2 µg/mL (≈ 0.536 µM), an MIC [11] of 0.2 µg/mL (≈ 0.536 µM) and an MIC [12, 16] of 0.013 µg/mL (≈ 0.0348 µM). The MIC [13] was 0.2 µg/mL (≈ 0.536 µM), the ED50 [14] was 2 mg/kg and the “Geometric mean MIC over Gram-positive bacteria (µg/mL)” value [15] was 0.1.
For `CCNCC1CCN(c2c(F)c(N)c3c(=O)c(C(=O)O)cn(CC)c3c2Cl)C1` (centres undefined), the MIC [1] was 25 µg/mL (≈ 60.8 µM), the MIC [2] was 2.5 µg/mL (≈ 6.08 µM) and the Geometric mean MIC over Gram-negative bacteria (µg/mL) [3] was 6.28. The MIC [4] was 6.3 µg/mL (≈ 15.3 µM), the MIC [5] was 3.1 µg/mL (≈ 7.54 µM) and the MIC [7] was 1.6 µg/mL (≈ 3.89 µM). For the same molecule, the MIC [8] was 12.5 µg/mL (≈ 30.4 µM), the MIC [9] was 1.6 µg/mL (≈ 3.89 µM) and the MIC [10] was 1.6 µg/mL (≈ 3.89 µM). For the same molecule, the MIC [11] was 6.3 µg/mL (≈ 15.3 µM), the MIC [12, 16] was 0.4 µg/mL (≈ 0.974 µM) and the MIC [13] was 1.6 µg/mL (≈ 3.89 µM). The “Geometric mean MIC over Gram-positive bacteria (µg/mL)” value [15] was 1.59.
`CCNCC1CCN(c2c(F)cc3c(=O)c(C(=O)O)cn(CC)c3c2F)C1` (centres undefined) [MERAFLOXACIN] was tested, and the MIC [1] was 1.6 µg/mL (≈ 4.22 µM), the MIC [2] was 2.5 µg/mL (≈ 6.59 µM) and the Geometric mean MIC over Gram-negative bacteria (µg/mL) [3] was 0.26. It also gave an MIC [4] of 0.1 µg/mL (≈ 0.264 µM), an MIC [5] of 0.1 µg/mL (≈ 0.264 µM) and an MIC [7] of 0.1 µg/mL (≈ 0.264 µM). For the same molecule, the MIC [8] was 0.4 µg/mL (≈ 1.05 µM), the MIC [9] was 0.1 µg/mL (≈ 0.264 µM) and the MIC [10] was 0.1 µg/mL (≈ 0.264 µM). For the same molecule, the MIC [11] was 0.2 µg/mL (≈ 0.527 µM), the MIC [12] was 0.05 µg/mL (≈ 0.132 µM) and the MIC [13] was 0.1 µg/mL (≈ 0.264 µM). For the same molecule, the Ratio [15] was 0.087.
